The source of these data is PubChem BioAssay.

The source made the active and inactive calls.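 How the source made its calls, unless noted: active means NADPH fluorescence slope more negative than the mean of all samples by about 3 SD, 99.7% confidence; inactive means the rest.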

The nature of test [1]: inhibitors of TNFa-induced NFkB p65 translocation, primary screen, imaging, HUVEC, MLSMR starter and 10KST1 sets (AID 438;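 active means inhibition above 20% together with a positive visual image hit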;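 further: compound added about 3h40 before a 20 min TNFalpha stimulation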;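 on inhibition: signal is the nuclear over cytoplasmic p65 intensity ratio per well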). The note with it: HUVEC TNFa-induced p65 nuclear translocation; cell count: measured here: nuclei count (cytotoxicity indicator), at 2.08 µM; inhibition: at 2 µM, stronger effect = higher value, 0% TNFa-plus-vehicle, 100% no-TNFa wells.
The nature of test [2]: inhibitors of mutant huntingtin aggregation, primary screen, imaging, exon1htt(103Q)mCFP cells, high-content imaging (AID 483;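 active means visual image review flags a hit and inhibition of aggregation exceeds 20%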;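 further: compound exposure lasted 3 days before fixation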;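 on nuclei count: percent of the per-plate median nuclei count of sample wells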). Particulars: exon1htt(103Q)mCFP cell line, aggregate imaging, at 2 µM; inhibition of aggregation: stronger effect = higher value; nuclei count: measured here: cell count, toxicity.
The nature of test [3]: inhibitors of E-selectin induction by TNFa, primary screen, imaging, HUVEC, immunofluorescence, MLSMR starter and 10KST1 sets (AID 487;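 active means visually confirmed hit in the image check and inhibition above 20%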;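 on inhibition: signal is fraction of cell area covered by stained E-selectin grains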;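 on nuclei count: 100% = median nuclei count of all wells on the same plate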). The note with it: HUVEC TNFalpha-induced E-selectin immunofluorescence imaging, at 2 µM; inhibition: stronger effect = higher value; nuclei count: measured here: cell number, toxicity.
The target of test [4] is Voltage-gated potassium channel subunit beta-2 (Rattus norvegicus) (UniProt P62483). Nature of the test: KvBeta enzyme negative modulators, primary screen, biochemical, NADPH fluorescence (AID 622;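 active means fluorescence slope higher than the sample average by over 3 SD, cut at about -0.22 in these data, passing the limit was not always enough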;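 further: slope of raw intensity against log time taken from 70 to 1610 s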). The note with it: recombinant KvBeta, 4-cyanobenzaldehyde reduction, at 10 µM, stronger effect = higher value.
Voltage-gated potassium channel subunit beta-2 (Rattus norvegicus), sequence (P62483 whole entry, looked up): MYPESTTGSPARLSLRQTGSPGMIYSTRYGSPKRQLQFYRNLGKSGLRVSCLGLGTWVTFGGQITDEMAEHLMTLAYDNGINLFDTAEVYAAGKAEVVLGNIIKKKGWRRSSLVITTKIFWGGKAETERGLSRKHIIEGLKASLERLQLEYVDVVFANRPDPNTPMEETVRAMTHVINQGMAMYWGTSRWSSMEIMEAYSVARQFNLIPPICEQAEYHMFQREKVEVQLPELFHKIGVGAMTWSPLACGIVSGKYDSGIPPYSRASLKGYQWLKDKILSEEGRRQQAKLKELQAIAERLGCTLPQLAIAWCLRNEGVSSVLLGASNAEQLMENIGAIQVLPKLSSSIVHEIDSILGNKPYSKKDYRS
For test [5] the target is unchanged. Nature of the test: KvBeta positive modulators, primary screen, biochemical, NADPH fluorescence (AID 623).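 Further: fluorescence intensity change per second fitted from 20 to 320 s.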 Particulars: Recombinant KvBeta, NADPH fluorescence decrease slope, 10 min; at 10 µM; stronger effect = lower value.
Test [6] deals with Alpha-2C adrenergic receptor (Homo sapiens) (UniProt P18825). Nature of the test: modulators of alpha2C/GIRK thallium flux, primary screen, cell-based, HEK293 alpha2C/GIRK1/2 (AID 624;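 active means fluorescence slope after compound addition differing from the mean of all screened samples at 99.7% confidence, in either direction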;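 further: slope of fluorescence ratio to pre-addition baseline per second over 15 to 24 s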). The note with it: thallium flux BTC fluorescence, at 10 µM, actives lie on both sides.
Alpha-2C adrenergic receptor (Homo sapiens), sequence (P18825 whole entry, looked up): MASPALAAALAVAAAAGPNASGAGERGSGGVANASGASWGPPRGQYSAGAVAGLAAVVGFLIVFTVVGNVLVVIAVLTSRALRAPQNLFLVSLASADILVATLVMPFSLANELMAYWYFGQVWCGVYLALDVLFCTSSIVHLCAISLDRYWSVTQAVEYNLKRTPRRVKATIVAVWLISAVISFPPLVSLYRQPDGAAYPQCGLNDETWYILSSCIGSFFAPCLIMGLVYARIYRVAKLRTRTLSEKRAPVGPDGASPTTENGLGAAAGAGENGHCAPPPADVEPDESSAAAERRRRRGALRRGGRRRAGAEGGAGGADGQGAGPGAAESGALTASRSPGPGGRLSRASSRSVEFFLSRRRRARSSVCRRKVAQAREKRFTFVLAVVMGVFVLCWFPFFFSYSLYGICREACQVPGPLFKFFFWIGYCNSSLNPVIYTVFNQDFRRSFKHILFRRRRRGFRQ
Test [7] is described as follows: inhibitors of larval lipid processing in zebrafish, primary screen, whole organism, PED6 fluorescence, gall bladder and intestine (AID 686;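 active means a full or partial loss of lipid-probe fluorescence in the fish gall bladder, intestine or both, judged by eye; inactive means no fluorescence loss, or compound toxic to the fish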;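 further: larvae 5 to 7 days old with five fish per well; signal comes from phospholipase A2 cleavage of quenched PED6 carried via bile; overnight exposure to compound and PED6 before scoring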). The note with it: Zebrafish larvae PED6 lipid processing, fluorescence scoring; screened at 20 µM (by protocol). The method in brief:
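Doses: 20 µM single dose. Test system: live zebrafish larvae aged 5-7 days, whole organism. Quantity: five larvae per well. Measured by: By-eye fluorescence microscopy. Reagent: ingested quenched lipid PED6 at 100 nM. Read-out: visual per-well fluorescence inhibition score. Times: overnight exposure of larvae to compound plus PED6.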

The nature of test [8]: inhibitors of Sendai virus-induced IRF3 signaling, primary screen, TLR/RLR signaling modifier project, cell-based, Sendai virus stimulus, luciferase, 10K MLSCN set (AID 602276;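 active means inhibition at or above 50% at 10 µM; inactive means inhibition below 50%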;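 further: firefly luciferase from ISG56 promoter only with Renilla not read in this screen; 0% = Sendai virus plus DMSO and 100% = medium plus DMSO without virus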). The note with it: HEK293 RL24 IRF3 luciferase reporter, at 10 µM, stronger effect = higher value.
Test [9] in a line: inhibitors of poly I:C-induced TLR3 signaling, primary screen, cell-based, poly I:C stimulus, luciferase, 10K MLSCN set (AID 602277;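 active means inhibition of the reporter signal at or above 50%; inactive means inhibition below 50%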). Particulars: HEK293-TLR3 RL24 IRF3 luciferase reporter, at 10 µM, stronger effect = higher value.

For orientation: inhibition means the relative decrease from the control value, in per cent. As to `COc1ccccc1CC(=O)NCC1CCCO1` (stereo not drawn), the cell count in test [1] is 346. Also, the inhibition in test [1] is -15.9% (inactive); in [3], -2.8% (inactive); in test [8], 11.5% (inactive); in test [9] it was 17.7% (inactive). The inhibition of aggregation in [2] was 8.9% (inactive). Further, the nuclei count in test [2] was found to be 107%; in test [3], 130%. For the same compound, the fluorescence slope in [4] was -0.329 (inactive). Further, the NADPH fluorescence slope in [5] is -4.4e-05 (inactive). Also, in test [6], the slope was 0.00554 (inactive). Also, the compound was called inactive in test [7].

Consider `O=C(Nc1cccnc1)Nc1ccc(F)c(Cl)c1`, for which the cell count in test [1] was 347. Besides, the inhibition in [1] was 11.8% (inactive); in test [3], -15.8% (inactive); in test [8], -39.2% (inactive); in test [9] it was -103% (inactive). Besides, in test [2], the inhibition of aggregation is -11.4% (inactive). The nuclei count in test [2] came to 94.2%; in [3] it was 107%. Also, in [4], the fluorescence slope is -0.517 (inactive). Besides, the NADPH fluorescence slope in test [5] is 1.7e-05 (inactive). For the same compound, the slope in test [6] was 0.00552 (inactive). In addition, in [7], the outcome was “inactive; toxic”.

In the case of `Nc1cc(N)nc(SCc2ccccc2)n1`, the cell count in test [1] was 371. The inhibition in test [1] is 1.1% (inactive); in test [3], -26.1% (inactive); in test [8], -47.8% (inactive); in test [9], -101% (inactive). In [2], the inhibition of aggregation was 6.6% (inactive). Moreover, the nuclei count was determined as 103% in test [2] and 108% in [3]. In [4], the fluorescence slope was -0.499 (inactive). Besides, the NADPH fluorescence slope in test [5] is 1.3e-05 (inactive). The slope in test [6] was 0.00402 (inactive). Besides, the compound was classed as inactive in test [7].

As to `CN(c1ccccc1C(=O)NCC1CCCO1)S(C)(=O)=O` (stereo not drawn), in test [1], the cell count is 314. Also, the inhibition in test [1] was 3.8% (inactive); in test [3], -12.5% (inactive); in test [8], 15.7% (inactive); in [9], 14.6% (inactive). In addition, the inhibition of aggregation in [2] was 4.6% (inactive). The nuclei count in test [2] was determined as 94.8%; in test [3] it was 93.8%. The fluorescence slope in [4] was -0.444 (inactive). In addition, the NADPH fluorescence slope in test [5] was -3.7e-05 (inactive). The slope in [6] was 0.00536 (inactive). Also, the compound was called inactive in [7].

For the compound `Cc1cc(C(=O)CSc2nnc(-c3ccccc3)n2C)c(C)n1C`, in test [1], the cell count came to 403. The inhibition is 4.4% (inactive) in test [1], -5.3% (inactive) in test [3], -0.894% (inactive) in [8] and 78.4% (active) in test [9]. The inhibition of aggregation in test [2] is 3.6% (inactive). The figures for the nuclei count in [2] and in test [3] were 88.2% and 107%, respectively. Further, the fluorescence slope in test [4] was -0.477 (inactive). In test [5], the NADPH fluorescence slope is -5.5e-05 (inactive). In addition, the slope in test [6] is 0.00512 (inactive). Besides, the compound was called inactive in [7].

Consider `Cc1nn(Cc2ccccc2)c(C)c1NC(=O)c1cc(-c2ccco2)on1`, for which the cell count in test [1] is 408. The inhibition is -8.1% (inactive) in [1], -15.3% (inactive) in test [3], 9.89% (inactive) in test [8] and 12.8% (inactive) in [9]. In test [2], the inhibition of aggregation was -15.5% (inactive). Moreover, the nuclei count in test [2] and in [3] was 101% each time. Further, the fluorescence slope in [4] was -0.347 (inactive). For the same compound, the NADPH fluorescence slope in test [5] was -6.8e-06 (inactive). In addition, the slope in test [6] is 0.00588 (inactive). Moreover, the call in [7] was inactive.

With `COc1ccc(S(=O)(=O)NCCCN2CCOCC2)c2ccccc12`, the cell count in test [1] is 674. For the same compound, the inhibition in [1] was -3.5% (inactive); in [3], -82.6% (inactive); in test [8] it was 14.4% (inactive); in test [9], 19.6% (inactive). In [2], the inhibition of aggregation is -7.8% (inactive). The results for the nuclei count in test [2] and in test [3] were 102% and 100%, respectively. In addition, in test [4], the fluorescence slope was -0.356 (inactive). In test [5], the NADPH fluorescence slope was -3.4e-05 (inactive). The slope in test [6] was 0.00569 (inactive). Besides, in test [7], the call was inactive.

`Cc1nn(Cc2ccccc2)c2c1C(c1ccncc1)C(C#N)=C(N)O2` (stereo not drawn): in [1], the cell count came out at 273. Further, the inhibition was -1.3% (inactive) in [1], -58.9% (inactive) in test [3], 2.54% (inactive) in test [8] and 0.489% (inactive) in [9]. Also, the inhibition of aggregation in test [2] was 17.9% (inactive). For the same compound, the nuclei count turned out to be 62.3% in test [2] and 97.3% in test [3]. Also, in [4], the fluorescence slope was -0.381 (inactive). In [5], the NADPH fluorescence slope was -5.9e-05 (inactive). Further, the slope in test [6] was 0.0052 (inactive). In addition, the outcome in test [7] was inactive.

For the compound `O=C(O)CSc1ncn[nH]1`, the cell count in [1] amounted to 718. Besides, the inhibition is -14.4% (inactive) in test [1], -28.2% (inactive) in [3], 15.3% (inactive) in test [8] and 12.4% (inactive) in test [9]. In test [2], the inhibition of aggregation was 22.9% (inactive). For the same compound, the values for the nuclei count in test [2] and in test [3] were 98.3% and 112%, respectively. Besides, the fluorescence slope in [4] was -0.454 (inactive). For the same compound, the NADPH fluorescence slope in test [5] is -4.4e-05 (inactive). Also, in test [6], the slope is 0.00435 (inactive). Further, in test [7], the result was inactive.

With `O=C(Cn1c(=O)oc2ccccc21)N1CCN(c2ccccc2)CC1`, the cell count in [1] came to 421. Moreover, the inhibition is 2.6% (inactive) in test [1], -10.5% (inactive) in [3], 8.94% (inactive) in [8] and 14.4% (inactive) in test [9]. The inhibition of aggregation in [2] was 10% (inactive). For the same compound, the nuclei count in test [2] amounted to 99.1%; in test [3], 114%. Moreover, the fluorescence slope in [4] was -0.407 (inactive). In addition, the NADPH fluorescence slope in test [5] was -4.3e-05 (inactive). In [6], the slope was 0.00535 (inactive). Further, in [7], the call was inactive.

Regarding `O=C(CN1CCSCC1)N1CCc2[nH]c3ccc(Br)cc3c2C1`, the cell count in test [1] amounted to 691. Also, the inhibition in [1] was 3.4% (inactive); in [3], 28.3% (inactive); in test [8] it was 10.7% (inactive); in test [9] it was 7.8% (inactive). Moreover, the inhibition of aggregation in test [2] was 21.5% (inactive). The figures for the nuclei count in test [2] and in test [3] were 99.4% and 102%, respectively. Also, in test [4], the fluorescence slope is -0.384 (inactive). For the same compound, in test [5], the NADPH fluorescence slope was -5.2e-05 (inactive). In addition, the slope in [6] was 0.00508 (inactive). Moreover, the compound was called inactive in test [7].

On to `Cc1ccc(S(=O)(=O)N2CCN(C(=O)N3CCOCC3)C2C)cc1` (stereo not drawn), for which the cell count in test [1] came to 469. Besides, the inhibition is 7.3% (inactive) in [1], -48.1% (inactive) in test [3], 11.8% (inactive) in test [8] and 45.8% (inactive) in test [9]. Also, in [2], the inhibition of aggregation was 12.7% (inactive). Also, the nuclei count in [2] amounted to 102%; in test [3] it was 108%. Also, the fluorescence slope in [4] was -0.439 (inactive). Moreover, the NADPH fluorescence slope in [5] is -5.1e-05 (inactive). In test [6], the slope was 0.00556 (inactive). Moreover, the compound was classed as inactive in test [7].

Turning to `O=C(Nc1ccccc1)N(CCCN1CCOCC1)Cc1cc2cc3c(cc2[nH]c1=O)OCCO3`, the cell count in [1] was 390. Also, the inhibition is 8% (inactive) in [1], -24.2% (inactive) in [3], -3.35% (inactive) in test [8] and 8.69% (inactive) in [9]. In addition, the inhibition of aggregation in test [2] was 20.1% (inactive). The nuclei count amounted to 70.5% in test [2] and 98.3% in [3]. Further, the fluorescence slope in test [4] was -0.412 (inactive). Further, the NADPH fluorescence slope in test [5] was -4.1e-05 (inactive). Further, the slope in [6] is 0.00525 (inactive). Besides, in [7], the result was inactive.

For `Cc1cc(C)c(NC2=NCC(=O)N2C2CCCCC2)c(C)c1`, in [1], the cell count was found to be 638. Also, the inhibition is -2.2% (inactive) in test [1], -32.7% (inactive) in [3], -0.88% (inactive) in test [8] and -0.177% (inactive) in [9]. Besides, the inhibition of aggregation in test [2] was 5.3% (inactive). The nuclei count came to 122% in test [2] and 114% in test [3]. Moreover, in [4], the fluorescence slope is -0.389 (inactive). For the same compound, the NADPH fluorescence slope in test [5] was 1.7e-05 (inactive). The slope in [6] is 0.00607 (inactive). Moreover, the compound was classed as inactive in test [7].
